Measurements: ChEMBL document CHEMBL1121744, “Synthesis and antihypertensive activity of a series of 8-substituted 1-oxa-3,8-diazaspiro[4.5]decan-2-ones” (J Med Chem, 1981)

How the values were obtained:
Canis familiaris [1] = experiment: Percent inhibition of the pressor responses to 0.75 ug/kg iv norepinephrine in pentobarbital-anesthetized dogs for a dose of 0.316 mg/kg; assay type: functional; details: Canis lupus familiaris
Method in brief: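 Pentobarbital-anesthetized dogs (35 mg/kg iv) with femoral arterial pressure recording. Epinephrine (1 μg/kg), norepinephrine (0.75 μg/kg) and phenylephrine (7.5 μg/kg) iv challenges were given about every 10 min before and after rising iv test doses, which were spaced 90 min apart. Value is % inhibition of the pressor response.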

Canis familiaris [2] = experiment: Change in mean arterial pressure in anesthetized dogs for a dose of 10 mg/kg; assay type: functional, Canis lupus familiaris, Artery
Method in brief: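 Dogs anesthetized with sodium pentobarbital (35 mg/kg iv), femoral artery cannulated for pressure, ECG-triggered heart rate, femoral vein for dosing. Rising iv doses were given 90 min apart, and each dose is the full dose, not cumulative. Value is the maximal mean arterial pressure change 10–15 min after each dose, two dogs per compound, ±3 mmHg. Saline served as control.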

Canis familiaris [3] = experiment: Percent inhibition of the pressor responses to 1 ug/kg iv Epinephrine in pentobarbital-anesthetized dogs for a dose of 10 mg/kg; assay type: functional; details: Canis lupus familiaris
Method in brief: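 Dogs anesthetized with sodium pentobarbital 35 mg/kg iv; femoral artery cannulated for blood pressure, femoral vein for dosing. Epinephrine 1 μg/kg iv given at about 10-min intervals before and after increasing test doses. Test doses given iv at 90-min intervals. Result is per cent inhibition of the pressor response.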

Rattus norvegicus [4] = experiment: The antihypertensive activity as percentage fall in systolic blood pressure in spontaneously hypertensive rats after a period of 3 hr for a dose of 50 mg/kg po
Rattus norvegicus [5] = experiment: The antihypertensive activity as percentage fall in systolic blood pressure in spontaneously hypertensive rats after a period of 4 hr for a dose of 50 mg/kg po
Rattus norvegicus [6] = experiment: The antihypertensive activity as percentage fall in systolic blood pressure in spontaneously hypertensive rats after a period of 2 hr for a dose of 50 mg/kg po

| Structure (SMILES) | inhibition in vivo at 0.316 mg/kg (Canis familiaris [1]) | MAP (Canis familiaris [2]) | inhibition in vivo at 10 mg/kg (Canis familiaris [3]) | Decrease in blood pressure (Rattus norvegicus [4]) | Decrease in blood pressure (Rattus norvegicus [5]) | Decrease in blood pressure (Rattus norvegicus [6]) |
| --- | --- | --- | --- | --- | --- | --- |
| CN1CC2(CCN(CC(O)C3COc4ccccc4O3)CC2)OC1=O (stereo unspecified) | 41% | – | – | – | – | – |
| O=C1NCC2(CCN(CCc3c[nH]c4ccccc34)CC2)O1 | – | -6 mmHg | 97% | 8% | 11% | 10% |
